Measurements taken from ChEMBL document CHEMBL1649314, “Experimental murine scedosporiosis: histopathology and azole treatment” (2010).
Converted amounts (≈) assume the structure as drawn. The source made the active and inactive calls. The calls are words filed in the database; no cut-off is given here.

Key:
Scedosporium apiospermum [1] = assay: Antifungal activity against Scedosporium apiospermum CBS 117407 infected in immunosuppressed OF1 mouse assessed as reduction in kidney fungal burden at 20 mg/kg, po BID administered 24 hrs postinfection for 10 days measured after 20 days; format: functional, organism-based; design: dose 20 mg/kg
Scedosporium apiospermum [2] = assay: Antifungal activity against Scedosporium apiospermum IHEM 14464 infected in immunosuppressed OF1 mouse assessed as prolonged survival of mouse at 20 mg/kg, po BID administered 24 hrs postinfection for 10 days measured after 20 days; format: functional, organism-based; design: dose 20 mg/kg
Outline: (§1)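 Male OF1 mice, groups of 10, immunosuppressed 1 day before infection with cyclophosphamide 200 mg/kg i.p. plus 5-fluorouracil 150 mg/kg i.v. Infected i.v. via tail vein with 1 × 10^4 CFU in 0.2 ml saline. Oral treatment began 24 h post-challenge for 10 days. Mice checked daily for 20 days. Survival by Kaplan-Meier, compared by log rank test.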

Scedosporium apiospermum [3] = assay: Antifungal activity against Scedosporium apiospermum IHEM 14464 infected in immunosuppressed OF1 mouse assessed as prolonged survival of mouse at 40 mg/kg, po BID administered 24 hrs postinfection for 10 days measured after 20 days; format: functional, organism-based; design: dose 40 mg/kg
Scedosporium apiospermum [4] = assay: Antifungal activity against Scedosporium apiospermum IHEM 14464 infected in immunosuppressed OF1 mouse assessed as reduction in kidney fungal burden at 20 mg/kg, po BID administered 24 hrs postinfection for 10 days measured after 20 days; format: functional, organism-based; design: dose 20 mg/kg
Scedosporium aurantiacum [5] = assay: Antifungal activity against Scedosporium aurantiacum CBS 116910 infected in immunosuppressed OF1 mouse assessed as reduction in kidney fungal burden at 40 mg/kg, po BID administered 24 hrs postinfection for 10 days measured after 20 days; format: functional, organism-based; design: dose 40 mg/kg
Scedosporium aurantiacum [6] = assay: Antifungal activity against Scedosporium aurantiacum CBS 116910 infected in immunosuppressed OF1 mouse assessed as reduction in brain fungal burden at 20 mg/kg, po BID administered 24 hrs postinfection for 10 days measured after 20 days; format: functional, organism-based; design: dose 20 mg/kg
[7] = Antifungal activity against Scedosporium aurantiacum CBS 116910 infected in immunosuppressed OF1 mouse assessed as prolonged survival of mouse at 20 mg/kg, po BID administered 24 hrs postinfection for 10 days measured after 20 days; format: functional, organism-based; design: dose 20 mg/kg; outline: as §1
Scedosporium apiospermum [8] = assay: Antifungal activity against Scedosporium apiospermum IHEM 14464 by broth dilution method; format: functional
[9] = Antifungal activity against Scedosporium aurantiacum CBS 116910 infected in immunosuppressed OF1 mouse assessed as prolonged survival of mouse at 40 mg/kg, po BID administered 24 hrs postinfection for 10 days measured after 20 days; format: functional, organism-based; design: dose 40 mg/kg
[10] = Antifungal activity against Scedosporium aurantiacum IHEM 15458 infected in immunosuppressed OF1 mouse assessed as prolonged survival of mouse at 40 mg/kg, po BID administered 24 hrs postinfection for 10 days measured after 20 days; format: functional, organism-based; design: dose 40 mg/kg
Scedosporium boydii [11] = assay: Antifungal activity against Scedosporium boydii FMR 6694 infected in immunosuppressed OF1 mouse assessed as reduction in brain fungal burden at 20 mg/kg, po BID administered 24 hrs postinfection for 10 days measured after 20 days; format: functional, organism-based; design: dose 20 mg/kg
[12] = Antifungal activity against Scedosporium aurantiacum CBS 116910 by broth dilution method; format: functional
Scedosporium apiospermum [13] = assay: Antifungal activity against Scedosporium apiospermum IHEM 14464 infected in immunosuppressed OF1 mouse assessed as reduction in kidney fungal burden at 40 mg/kg, po BID administered 24 hrs postinfection for 10 days measured after 20 days; format: functional, organism-based; design: dose 40 mg/kg
Scedosporium apiospermum [14] = assay: Antifungal activity against Scedosporium apiospermum CBS 117407 infected in immunosuppressed OF1 mouse assessed as reduction in kidney fungal burden at 40 mg/kg, po BID administered 24 hrs postinfection for 10 days measured after 20 days; format: functional, organism-based; design: dose 40 mg/kg
Scedosporium boydii [15] = assay: Antifungal activity against Scedosporium boydii FMR 6694 infected in immunosuppressed OF1 mouse assessed as prolonged survival of mouse at 20 mg/kg, po BID administered 24 hrs postinfection for 10 days measured after 20 days; format: functional, organism-based; design: dose 20 mg/kg; outline: as §1
Scedosporium boydii [16] = assay: Antifungal activity against Scedosporium boydii FMR 8627 infected in immunosuppressed OF1 mouse assessed as reduction in kidney fungal burden at 40 mg/kg, po BID administered 24 hrs postinfection for 10 days measured after 20 days; format: functional, organism-based; design: dose 40 mg/kg
Scedosporium boydii [17] = assay: Antifungal activity against Scedosporium boydii FMR 6694 infected in immunosuppressed OF1 mouse assessed as reduction in kidney fungal burden at 20 mg/kg, po BID administered 24 hrs postinfection for 10 days measured after 20 days; format: functional, organism-based; design: dose 20 mg/kg
Scedosporium aurantiacum [18] = assay: Antifungal activity against Scedosporium aurantiacum IHEM 15458 infected in immunosuppressed OF1 mouse assessed as reduction in brain fungal burden at 20 mg/kg, po BID administered 24 hrs postinfection for 10 days measured after 20 days; format: functional, organism-based; design: dose 20 mg/kg
Scedosporium aurantiacum [19] = assay: Antifungal activity against Scedosporium aurantiacum IHEM 15458 infected in immunosuppressed OF1 mouse assessed as reduction in kidney fungal burden at 20 mg/kg, po BID administered 24 hrs postinfection for 10 days measured after 20 days; format: functional, organism-based; design: dose 20 mg/kg
[20] = Antifungal activity against Scedosporium aurantiacum IHEM 15458 infected in immunosuppressed OF1 mouse assessed as prolonged survival of mouse at 20 mg/kg, po BID administered 24 hrs postinfection for 10 days measured after 20 days; format: functional, organism-based; design: dose 20 mg/kg; outline: as §1
Scedosporium boydii [21] = assay: Antifungal activity against Scedosporium boydii FMR 8627 infected in immunosuppressed OF1 mouse assessed as reduction in brain fungal burden at 20 mg/kg, po BID administered 24 hrs postinfection for 10 days measured after 20 days; format: functional, organism-based; design: dose 20 mg/kg
Scedosporium apiospermum [22] = assay: Antifungal activity against Scedosporium apiospermum IHEM 14464 infected in immunosuppressed OF1 mouse assessed as reduction in brain fungal burden at 20 mg/kg, po BID administered 24 hrs postinfection for 10 days measured after 20 days; format: functional, organism-based; design: dose 20 mg/kg
[23] = Antifungal activity against Scedosporium aurantiacum IHEM 15458 by broth dilution method; format: functional
Scedosporium boydii [24] = assay: Antifungal activity against Scedosporium boydii FMR 8627 infected in immunosuppressed OF1 mouse assessed as prolonged survival of mouse at 40 mg/kg, po BID administered 24 hrs postinfection for 10 days measured after 20 days; format: functional, organism-based; design: dose 40 mg/kg
Scedosporium boydii [25] = assay: Antifungal activity against Scedosporium boydii FMR 6694 infected in immunosuppressed OF1 mouse assessed as reduction in kidney fungal burden at 40 mg/kg, po BID administered 24 hrs postinfection for 10 days measured after 20 days; format: functional, organism-based; design: dose 40 mg/kg
Scedosporium boydii [26] = assay: Antifungal activity against Scedosporium boydii FMR 8627 by broth dilution method; format: functional
Scedosporium apiospermum [27] = assay: Antifungal activity against Scedosporium apiospermum CBS 117407 infected in immunosuppressed OF1 mouse assessed as prolonged survival of mouse at 20 mg/kg, po BID administered 24 hrs postinfection for 10 days measured after 20 days; format: functional, organism-based; design: dose 20 mg/kg; outline: as §1
Scedosporium boydii [28] = assay: Antifungal activity against Scedosporium boydii FMR 6694 by broth dilution method; format: functional
Scedosporium apiospermum [29] = assay: Antifungal activity against Scedosporium apiospermum CBS 117407 infected in immunosuppressed OF1 mouse assessed as prolonged survival of mouse at 40 mg/kg, po BID administered 24 hrs postinfection for 10 days measured after 20 days; format: functional, organism-based; design: dose 40 mg/kg
Scedosporium aurantiacum [30] = assay: Antifungal activity against Scedosporium aurantiacum CBS 116910 infected in immunosuppressed OF1 mouse assessed as reduction in kidney fungal burden at 20 mg/kg, po BID administered 24 hrs postinfection for 10 days measured after 20 days; format: functional, organism-based; design: dose 20 mg/kg
Scedosporium boydii [31] = assay: Antifungal activity against Scedosporium boydii FMR 8627 infected in immunosuppressed OF1 mouse assessed as prolonged survival of mouse at 20 mg/kg, po BID administered 24 hrs postinfection for 10 days measured after 20 days; format: functional, organism-based; design: dose 20 mg/kg
Outline: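 Male OF1 mice were immunosuppressed 1 day before infection with cyclophosphamide 200 mg/kg i.p. plus 5-fluorouracil 150 mg/kg i.v. They were infected i.v. via a lateral tail vein with 1 × 10^4 CFU/mouse in 0.2 ml saline. Oral dosing was 10 or 20 mg/kg twice daily, or 20 or 40 mg/kg once daily (those mice and controls drank grapefruit juice from day −3). Dosing ran 24 h post-challenge for 10 days; 10 mice/group; observed daily to day 20; Kaplan-Meier with log rank test.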

Scedosporium apiospermum [32] = assay: Antifungal activity against Scedosporium apiospermum CBS 117407 infected in immunosuppressed OF1 mouse assessed as reduction in brain fungal burden at 20 mg/kg, po BID administered 24 hrs postinfection for 10 days measured after 20 days; format: functional, organism-based; design: dose 20 mg/kg
Scedosporium apiospermum [33] = assay: Antifungal activity against Scedosporium apiospermum CBS 117407 by broth dilution method; format: functional
Scedosporium aurantiacum [34] = assay: Antifungal activity against Scedosporium aurantiacum IHEM 15458 infected in immunosuppressed OF1 mouse assessed as reduction in kidney fungal burden at 40 mg/kg, po BID administered 24 hrs postinfection for 10 days measured after 20 days; format: functional, organism-based; design: dose 40 mg/kg
Scedosporium boydii [35] = assay: Antifungal activity against Scedosporium boydii FMR 8627 infected in immunosuppressed OF1 mouse assessed as reduction in kidney fungal burden at 20 mg/kg, po BID administered 24 hrs postinfection for 10 days measured after 20 days; format: functional, organism-based; design: dose 20 mg/kg
Scedosporium boydii [36] = assay: Antifungal activity against Scedosporium boydii FMR 6694 infected in immunosuppressed OF1 mouse assessed as prolonged survival of mouse at 40 mg/kg, po BID administered 24 hrs postinfection for 10 days measured after 20 days; format: functional, organism-based; design: dose 40 mg/kg

In the case of `C[C@@H](c1ncncc1F)[C@](O)(Cn1cncn1)c1ccc(F)cc1F` [VORICONAZOLE], the Activity (Scedosporium apiospermum [1]) is reported as “Active”, the Activity (Scedosporium apiospermum [2]) is reported as “Active” and the Activity (Scedosporium apiospermum [3]) is reported as “Active”. For the same molecule, the Activity (Scedosporium apiospermum [4]) was “Active”, the Activity (Scedosporium aurantiacum [5]) was “Active” and the Activity (Scedosporium aurantiacum [6]) was “Active”. The Activity [7] was “Active”, the MIC (Scedosporium apiospermum [8]) was 0.25 µg/mL (≈ 0.716 µM) and the Activity [9] was “Active”. For the same molecule, the Activity [10] was “Active”, the Activity (Scedosporium boydii [11]) was “inactive” and the MIC [12] was 32 µg/mL (≈ 91.6 µM). For the same molecule, the Activity (Scedosporium apiospermum [13]) was “Active”, the Activity (Scedosporium apiospermum [14]) was “Active” and the Activity (Scedosporium boydii [15]) was “Active”. The Activity (Scedosporium boydii [16]) was “Active”, the Activity (Scedosporium boydii [17]) was “inactive” and the Activity (Scedosporium aurantiacum [18]) was “Active”. For the same molecule, the Activity (Scedosporium aurantiacum [19]) was “Active”, the Activity [20] was “Active” and the Activity (Scedosporium boydii [21]) was “Active”. For the same molecule, the Activity (Scedosporium apiospermum [22]) was “Active”, the MIC [23] was 1 µg/mL (≈ 2.86 µM) and the Activity (Scedosporium boydii [24]) was “Active”. The Activity (Scedosporium boydii [25]) was “inactive”, the MIC (Scedosporium boydii [26]) was 0.5 µg/mL (≈ 1.43 µM) and the Activity (Scedosporium apiospermum [27]) was “Active”. For the same molecule, the MIC (Scedosporium boydii [28]) was 1 µg/mL (≈ 2.86 µM), the Activity (Scedosporium apiospermum [29]) was “Active” and the Activity (Scedosporium aurantiacum [30]) was “Active”. The Activity (Scedosporium boydii [31]) was “Active”, the Activity (Scedosporium apiospermum [32]) was “Active” and the MIC (Scedosporium apiospermum [33]) was 0.5 µg/mL (≈ 1.43 µM). For the same molecule, the Activity (Scedosporium aurantiacum [34]) was “Active”, the Activity (Scedosporium boydii [35]) was “Active” and the Activity (Scedosporium boydii [36]) was “Active”.
